From ChEMBL document CHEMBL4610092, “Cytotoxic Nitrogenated Azaphilones from the Deep-Sea-Derived Fungus Chaetomium globosum MP4-S01-7” (J Nat Prod, 2020)
pIC50: −log10 of the molar value.

Columns and labels:
MGC-803 [1] = assay: Cytotoxicity against human MGC803 cells assessed as reduction in cell viability measured after 72 hrs by CCK8 assay; type: functional, cell-based; details: MGC-803, 72 h
Method in brief: (§1)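 MGC803 or AGS cells (RPMI 1640, 10% FBS, 5% CO₂, 37 °C) plated at 3 × 10³ per well overnight, then exposed to 0.1–10 μM for 72 h. Viability was read by CCK8 absorbance at 450 nm, and IC₅₀ was calculated from the concentration series.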

AGS [2] = assay: Cytotoxicity against human AGS cells assessed as reduction in cell viability measured after 72 hrs by CCK8 assay; type: functional, cell-based; method in brief: as §1
MGC-803 [3] = assay: Induction of apoptosis in human MGC803 cells assessed as late apoptotic cells at 0.5 uM measured after 48 hrs FITC-A/PE-A staining based flow cytometry (reference value: 0.9 to 2.18%); type: functional
AGS [4] = assay: Induction of apoptosis in human AGS cells assessed as viable cells at 1 uM measured after 48 hrs FITC-A/PE-A staining based flow cytometry (reference value: 92.05 to 93.85%); type: functional; details: read-out: Activity
AGS [5] = assay: Induction of apoptosis in human AGS cells assessed as necrotic cells at 5 uM measured after 48 hrs FITC-A/PE-A staining based flow cytometry (reference value: 1.35 to 2.69%); type: functional
MGC-803 [6] = assay: Induction of apoptosis in human MGC803 cells assessed as viable cells at 0.5 uM measured after 48 hrs FITC-A/PE-A staining based flow cytometry (reference value: 94.89 to 96.41%); type: functional; details: MGC-803, 48 h, read-out: Activity
MGC-803 [7] = assay: Induction of apoptosis in human MGC803 cells assessed as late apoptotic cells at 0.2 uM measured after 48 hrs FITC-A/PE-A staining based flow cytometry (reference value: 0.9 to 2.18%); type: functional
AGS [8] = assay: Induction of apoptosis in human AGS cells measured after 48 hrs FITC-A/PE-A staining based flow cytometry; type: functional, cell-based
MGC-803 [9] = assay: Induction of apoptosis in human MGC803 cells assessed as viable cells at 0.2 uM measured after 48 hrs FITC-A/PE-A staining based flow cytometry (reference value: 94.89 to 96.41%); type: functional; details: MGC-803, 48 h, read-out: Activity
MGC-803 [10] = assay: Induction of apoptosis in human MGC803 cells assessed as necrotic cells at 0.2 uM measured after 48 hrs FITC-A/PE-A staining based flow cytometry (reference value: 0.9 to 2.18%); type: functional
MGC-803 [11] = assay: Induction of apoptosis in human MGC803 cells measured after 48 hrs FITC-A/PE-A staining based flow cytometry; type: functional, cell-based
AGS [12] = assay: Induction of apoptosis in human AGS cells assessed as late apoptotic cells at 5 uM measured after 48 hrs FITC-A/PE-A staining based flow cytometry (reference value: 1.89 to 3.49%); type: functional
MGC-803 [13] = assay: Induction of apoptosis in human MGC803 cells assessed as early apoptotic cells at 0.2 uM measured after 48 hrs FITC-A/PE-A staining based flow cytometry (reference value: 0.59 to 3.54%); type: functional
AGS [14] = assay: Induction of apoptosis in human AGS cells assessed as viable cells at 0.2 uM measured after 48 hrs FITC-A/PE-A staining based flow cytometry (reference value: 92.05 to 93.85%); type: functional; details: read-out: Activity
AGS [15] = assay: Induction of apoptosis in human AGS cells assessed as late apoptotic cells at 0.5 uM measured after 48 hrs FITC-A/PE-A staining based flow cytometry (reference value: 1.89 to 3.49%); type: functional
AGS [16] = assay: Induction of apoptosis in human AGS cells assessed as early apoptotic cells at 0.5 uM measured after 48 hrs FITC-A/PE-A staining based flow cytometry (reference value: 1.77 to 2.91%); type: functional
AGS [17] = assay: Induction of apoptosis in human AGS cells assessed as necrotic cells at 0.2 uM measured after 48 hrs FITC-A/PE-A staining based flow cytometry (reference value: 1.35 to 2.69%); type: functional
MGC-803 [18] = assay: Induction of apoptosis in human MGC803 cells assessed as necrotic cells at 1 uM measured after 48 hrs FITC-A/PE-A staining based flow cytometry (reference value: 0.9 to 2.18%); type: functional
AGS [19] = assay: Induction of apoptosis in human AGS cells assessed as viable cells at 0.5 uM measured after 48 hrs FITC-A/PE-A staining based flow cytometry (reference value: 92.05 to 93.85%); type: functional; details: read-out: Activity
AGS [20] = assay: Induction of apoptosis in human AGS cells assessed as early apoptotic cells at 0.2 uM measured after 48 hrs FITC-A/PE-A staining based flow cytometry (reference value: 1.77 to 2.91%); type: functional
MGC-803 [21] = assay: Induction of apoptosis in human MGC803 cells assessed as early apoptotic cells at 5 uM measured after 48 hrs FITC-A/PE-A staining based flow cytometry (reference value: 0.59 to 3.54%); type: functional
AGS [22] = assay: Induction of apoptosis in human AGS cells assessed as viable cells at 5 uM measured after 48 hrs FITC-A/PE-A staining based flow cytometry (reference value: 92.05 to 93.85%); type: functional; details: read-out: Activity
MGC-803 [23] = assay: Induction of apoptosis in human MGC803 cells assessed as early apoptotic cells at 0.5 uM measured after 48 hrs FITC-A/PE-A staining based flow cytometry (reference value: 0.59 to 3.54%); type: functional
AGS [24] = assay: Induction of apoptosis in human AGS cells assessed as necrotic cells at 0.5 uM measured after 48 hrs FITC-A/PE-A staining based flow cytometry (reference value: 1.35 to 2.69%); type: functional
MGC-803 [25] = assay: Induction of apoptosis in human MGC803 cells assessed as late apoptotic cells at 1 uM measured after 48 hrs FITC-A/PE-A staining based flow cytometry (reference value: 0.67 to 0.82%); type: functional
AGS [26] = assay: Induction of apoptosis in human AGS cells assessed as early apoptotic cells at 1 uM measured after 48 hrs FITC-A/PE-A staining based flow cytometry (reference value: 1.77 to 2.91%); type: functional
MGC-803 [27] = assay: Induction of apoptosis in human MGC803 cells assessed as early apoptotic cells at 1 uM measured after 48 hrs FITC-A/PE-A staining based flow cytometry (reference value: 0.59 to 3.54%); type: functional
MGC-803 [28] = assay: Induction of apoptosis in human MGC803 cells assessed as necrotic cells at 5 uM measured after 48 hrs FITC-A/PE-A staining based flow cytometry (reference value: 0.9 to 2.18%); type: functional
MGC-803 [29] = assay: Induction of apoptosis in human MGC803 cells assessed as necrotic cells at 0.5 uM measured after 48 hrs FITC-A/PE-A staining based flow cytometry (reference value: 0.9 to 2.18%); type: functional
AGS [30] = assay: Induction of apoptosis in human AGS cells assessed as necrotic cells at 1 uM measured after 48 hrs FITC-A/PE-A staining based flow cytometry (reference value: 1.35 to 2.69%); type: functional
MGC-803 [31] = assay: Induction of apoptosis in human MGC803 cells assessed as viable cells at 1 uM measured after 48 hrs FITC-A/PE-A staining based flow cytometry (reference value: 94.89 to 96.41%); type: functional; details: MGC-803, 48 h, read-out: Activity
MGC-803 [32] = assay: Induction of apoptosis in human MGC803 cells assessed as viable cells at 5 uM measured after 48 hrs FITC-A/PE-A staining based flow cytometry (reference value: 94.89 to 96.41%); type: functional; details: MGC-803, 48 h, read-out: Activity
MGC-803 [33] = assay: Induction of apoptosis in human MGC803 cells assessed as late apoptotic cells at 5 uM measured after 48 hrs FITC-A/PE-A staining based flow cytometry (reference value: 0.67 to 0.82%); type: functional
AGS [34] = assay: Induction of apoptosis in human AGS cells assessed as late apoptotic cells at 0.2 uM measured after 48 hrs FITC-A/PE-A staining based flow cytometry (reference value: 1.89 to 3.49%); type: functional
AGS [35] = assay: Induction of apoptosis in human AGS cells assessed as late apoptotic cells at 1 uM measured after 48 hrs FITC-A/PE-A staining based flow cytometry (reference value: 1.89 to 3.49%); type: functional
AGS [36] = assay: Induction of apoptosis in human AGS cells assessed as early apoptotic cells at 5 uM measured after 48 hrs FITC-A/PE-A staining based flow cytometry (reference value: 1.77 to 2.91%); type: functional

## C/C=C(\C)C(=O)C1=C2C3=CN(C/C=C(\C)CCC=C(C)C)C(/C=C/[C@@H](C)CC)=CC3=C(Cl)C(=O)[C@@]2(C)OC1=O
MGC-803 [1]
  pIC50: 6.14
AGS [2]
  pIC50: 6.92

## C/C=C(\C)C(=O)C1=C2C3=COC(/C=C/[C@@H](C)CC)=CC3=C(Cl)C(=O)[C@@]2(C)OC1=O [CHAETOVIRIDIN E]
MGC-803 [1]
  pIC50: < 5.00
AGS [2]
  pIC50: < 5.00

## CC[C@H](C)/C=C/C1=CC2=C(Cl)C(=O)[C@@]3(C)OC(=O)C(C(=O)[C@@H](C)[C@@H](C)O)=C3C2=CO1 [CHAETOVIRIDIN A]
MGC-803 [1]
  pIC50: < 5.00
AGS [2]
  pIC50: < 5.00

## C/C=C(\C)C(=O)C1=C2C3=CN(CC=C(C)C)C(/C=C/[C@@H](C)CC)=CC3=C(Cl)C(=O)[C@@]2(C)OC1=O
MGC-803 [1]
  pIC50: 5.17
AGS [2]
  pIC50: 5.70

## CC(=O)O[C@H]1C(=O)[C@@]2(C)[C@H]([C@H](OC(=O)c3ccccc3)[C@]3(O)C[C@H](OC(=O)[C@H](O)[C@@H](NC(=O)c4ccccc4)c4ccccc4)C(C)=C1C3(C)C)[C@]1(OC(C)=O)CO[C@@H]1C[C@@H]2O [PACLITAXEL]
MGC-803 [1]
  pIC50: 5.42

## CC[C@H](C)/C=C/C1=CC2=C(Cl)C(=O)[C@@]3(C)OC(=O)C(C(=O)[C@H](C)[C@@H](C)O)=C3C2=CN1CC=C(C)C
MGC-803 [1]
  pIC50: 5.57
AGS [2]
  pIC50: 5.19

## CCC(=O)C1=C2C3=CN(C/C=C(\C)CCC=C(C)C)C(/C=C/[C@@H](C)CC)=CC3=C(Cl)C(=O)[C@@]2(C)OC1=O
MGC-803 [1]
  pIC50: 5.66
AGS [2]
  pIC50: 5.92

## CC[C@H](C)/C=C/C1=CC2=C(Cl)C(=O)[C@@]3(C)OC(=O)C(C(=O)[C@@H](C)[C@@H](C)O)=C3C2=CN1CC=C(C)C
MGC-803 [1]
  pIC50: 5.52
AGS [2]
  pIC50: 5.54

## CCC(=O)C1=C2C3=CN(CC=C(C)C)C(/C=C/[C@@H](C)CC)=CC3=C(Cl)C(=O)[C@@]2(C)OC1=O
MGC-803 [1]
  pIC50: 5.24
AGS [2]
  pIC50: < 5.00

## CC[C@H](C)/C=C/C1=CC2=C(Cl)C(=O)[C@@]3(C)OC(=O)C(C(=O)[C@H](C)[C@@H](C)O)=C3C2=CN1C/C=C(\C)CCC=C(C)C
MGC-803 [3]
  Activity: 0.63%
AGS [4]
  viability at 1 µM: 53.3%
AGS [5]
  Activity: 1.67%
MGC-803 [6]
  viability at 0.5 µM: 96.1%
MGC-803 [7]
  Activity: 0.41%
AGS [8]
  Activity: Dose-dependent effect
MGC-803 [9]
  viability at 0.2 µM: 96.1%
MGC-803 [10]
  Activity: 0.7%
MGC-803 [11]
  Activity: Dose-dependent effect
AGS [12]
  Activity: 86.44%
MGC-803 [13]
  Activity: 2.79%
AGS [14]
  viability at 0.2 µM: 89.6%
AGS [15]
  Activity: 5.54%
AGS [16]
  Activity: 3.49%
AGS [17]
  Activity: 2.94%
MGC-803 [18]
  Activity: 6.78%
AGS [19]
  viability at 0.5 µM: 88.1%
AGS [20]
  Activity: 3.16%
MGC-803 [21]
  Activity: 0.25%
AGS [22]
  viability at 5 µM: 9.55%
MGC-803 [23]
  Activity: 2.55%
AGS [24]
  Activity: 2.92%
MGC-803 [25]
  Activity: 6.91%
AGS [26]
  Activity: 18.59%
MGC-803 [27]
  Activity: 1.33%
MGC-803 [28]
  Activity: 1.74%
MGC-803 [29]
  Activity: 0.73%
AGS [30]
  Activity: 5.05%
MGC-803 [31]
  viability at 1 µM: 85%
MGC-803 [1]
  pIC50: 6.11
MGC-803 [32]
  viability at 5 µM: 6.51%
MGC-803 [33]
  Activity: 91.5%
AGS [34]
  Activity: 4.34%
AGS [35]
  Activity: 23.07%
AGS [2]
  pIC50: 6.92
AGS [36]
  Activity: 2.33%
